Source: ChEMBL document CHEMBL3992503, “Developing piperlongumine-directed glutathione S-transferase inhibitors by an electrophilicity-based strategy” (Eur J Med Chem, 2017)
The source made the active and inactive calls. No cut-off for these calls is given here.

Legend:
Equus caballus = species: Equus caballus; experiment: Inhibition of equine liver GST assessed as decrease in conjugation of CDNB to GSH at 100 uM preincubated with GSH for 30 mins followed by CDNB addition measured for 3 mins relative to control
Procedure, shortened: (§1)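 CDNB–GSH conjugation by equine liver GST in 100 mM potassium phosphate pH 6.5 with 1 mM GSH. Enzyme and inhibitor preincubated 30 min at 37 °C. Reaction started with 1 mM CDNB (final) and followed at 340 nm for 3 min at 25 °C. Single-point inhibition at 100 (unit unclear); IC50 from sigmoidal fit of inhibition versus concentration.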

[1] = Inhibition of equine liver GST assessed as decrease in conjugation of CDNB to GSH preincubated with GSH for 30 mins followed by CDNB addition measured for 3 mins; design: species or system Equus caballus; procedure, shortened: as §1
[2] = Electrophilicity of the compound assessed as second-oder rate constant for reaction with cysteamine under pseudo-first-oder condition at 40 uM by spectrophotometric method
Procedure, shortened: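 Compound fixed at 40 (unit unclear) with cysteamine 0.67–9 mM in 100 mM Tris-HCl pH 7.4 containing 2 mM EDTA–ethanol (v/v 2/1), 25 °C, pseudo-first-order conditions. Decay of compound followed spectrophotometrically at its absorbance maximum; second-order constant k2 derived from these runs.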

A549 [3] = experiment: Inhibition of GST in human A549 cells at 25 uM after 1.5 hrs by DNs-CV probe based fluorescence microscopic method
[4] = Noncompetitive inhibition of equine liver GST using fixed GSH substrate concentration and varying levels of CDNB preincubated with GSH for 30 mins followed by CDNB addition measured for 3 mins by Lineweaver-Burk plot analysis; design: species or system Equus caballus
Procedure, shortened: (§2)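 Equine liver GST in 100 mM potassium phosphate pH 6.5 with inhibitor at 0, 12.5, 25 or 50 (unit unclear). Varied substrate at 0.1–1 mM, other substrate fixed at 1 mM: GSH varied for line 1, CDNB for line 10. Preincubated 30 min at 37 °C, started with CDNB, A340 read for 3 min at 25 °C. Mean of triplicates on Lineweaver-Burk plots; Ki from intercept (CDNB) or slope (GSH) replots.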

[5] = Competitive inhibition of equine liver GST using varying levels of substrate GSH and fixed CDNB concentration preincubated with GSH for 30 mins followed by CDNB addition measured for 3 mins by Lineweaver-Burk plot analysis; design: species or system Equus caballus; procedure, shortened: as §2
[6] = target: T1, Glutathione S-transferase Mu 1 (Homo sapiens) (UniProt P09488); experiment: Inhibition of GSTM1 in human A549 cells assessed as potentiation of cisplatin-induced cytotoxicity at 5 uM preincubated for 2 hrs followed by cisplatin addition measured after 48 hrs by MTT assay; assay type: cell-based
T1 sequence (whole entry): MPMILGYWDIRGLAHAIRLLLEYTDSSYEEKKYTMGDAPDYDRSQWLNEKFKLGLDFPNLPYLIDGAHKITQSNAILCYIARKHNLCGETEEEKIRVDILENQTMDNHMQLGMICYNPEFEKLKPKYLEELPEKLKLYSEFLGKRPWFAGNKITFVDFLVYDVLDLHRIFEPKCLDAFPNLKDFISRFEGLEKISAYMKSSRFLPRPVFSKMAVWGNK
Procedure, shortened: (§3)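 A549 cells seeded at 3 × 10⁴ cells/mL and cultured 24 h. For line 6, DTT pretreatment (250, unit unclear) for 1 h. Compound added for 2 h, then cisplatin at 2.5, 5, 10 and 20 (unit unclear) for 48 h. MTT for 4 h at 37 °C in the dark, DMSO solubilisation, OD read at 570 nm.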

[7] = target: T1, Glutathione S-transferase Mu 1 (Homo sapiens); experiment: Inhibition of GSTM1 in human A549 cells assessed as potentiation of cisplatin-induced cytotoxicity by measuring combination index at 5 uM preincubated for 2 hrs followed by cisplatin addition measured after 48 hrs by MTT assay; assay type: cell-based
[8] = target: T1, Glutathione S-transferase Mu 1 (Homo sapiens); experiment: Inhibition of GSTM1 in human A549 cells assessed as potentiation of cisplatin-induced cytotoxicity at 5 uM preincubated for 2 hrs followed by cisplatin addition measured after 48 hrs in presence of DTT by MTT assay; assay type: cell-based; procedure, shortened: as §3
A549 [9] = experiment: Inhibition of GST in human A549 cells at 25 uM after 1.5 hrs in presence of DTT by DNs-CV probe based fluorescence microscopic method

Row | SMILES | inhibition (Equus caballus) | IC50 [1] | K [2] | inhibition (A549 [3]) | Ki [4] | Ki [5] | inhibition [6] | CI [7] | inhibition [8] | inhibition (A549 [9])
1 | O=C1C=CCCN1C(=O)/C=C/c1ccc(C(F)(F)F)cc1 | 55.5% | 41.6 µM | 1.35 M⁻¹ s⁻¹ | – | – | – | – | – | – | –
2 | O=C1C=CCCN1C(=O)/C=C/c1cccc(C(F)(F)F)c1 | 53% | 50.1 µM | 1.13 M⁻¹ s⁻¹ | – | – | – | – | – | – | –
3 | O=C(/C=C/c1ccccc1C(F)(F)F)N1CCC=C(Cl)C1=O | 40.3% | > 100 µM | 0.67 M⁻¹ s⁻¹ | – | – | – | – | – | – | –
4 | COc1cc(/C=C/C(=O)C2CCC=CC2=O)cc(OC)c1OC (stereo not drawn) | 50.5% | > 100 µM | 1.15 M⁻¹ s⁻¹ | – | – | – | – | – | – | –
5 | COc1cc(/C=C/C(=O)N2CCC=CC2=O)cc(OC)c1OC [PIPLARTINE] | 30.7% | > 100 µM | 0.46 M⁻¹ s⁻¹ | inactive | – | – | – | – | – | –
6 | COc1cc(/C=C/C(=O)N2CCC=C(Cl)C2=O)cc(OC)c1OC | 30.8% | > 100 µM | 0.99 M⁻¹ s⁻¹ | – | – | – | – | – | – | –
7 | COc1cc(/C=C/C(=O)N2CCCCC2=O)cc(OC)c1OC | 15.4% | > 100 µM | 0.35 M⁻¹ s⁻¹ | – | – | – | – | – | – | –
8 | C/C=C/C(=O)N1CCC=CC1=O | 8.2% | > 100 µM | 1.21 M⁻¹ s⁻¹ | – | – | – | – | – | – | –
9 | COc1cc(CCC(=O)N2CCCCC2=O)cc(OC)c1OC [TETRAHYDROPIPLARTINE] | 0% | > 100 µM | – | – | – | – | – | – | – | –
10 | O=C(/C=C/c1ccc(C(F)(F)F)cc1)N1CCC=C(Cl)C1=O | 74.7% | 5.6 µM | 2.64 M⁻¹ s⁻¹ | Active | 24.7 µM | 7.8 µM | Active | < 1 | inactive | inactive
11 | O=C1C=CCCN1C(=O)/C=C/c1ccccc1C(F)(F)F | 31.5% | > 100 µM | 0.39 M⁻¹ s⁻¹ | – | – | – | – | – | – | –
12 | O=C(/C=C/c1cccc(C(F)(F)F)c1)N1CCC=C(Cl)C1=O | 71% | 10.5 µM | 2.53 M⁻¹ s⁻¹ | – | – | – | – | – | – | –
